Measurements from ChEMBL document CHEMBL1221191, “Inhibitors of Polo-like kinase reveal roles in spindle-pole maintenance” (Nat Chem Biol, 2006).
Each block holds one compound with its values, some of them ahead of it. Activity calls are given as the source filed them. No cut-off for these calls is given here.

Tests used:
S2 [1] = experiment: Antimitotic activity against Drosophila melanogaster S2 cells assessed as loss of MPM2 epitope from centrosome at 20 nM by immunostaining; type: functional, cell-based
Summary of the method: (§1)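 Centrosomes partially purified from Drosophila embryos, some stripped with 1 M KI. Compound (10 or 20 nM; 0.1% DMSO carrier) incubated 20 min at 25 °C with centrosomes or with high-speed embryonic cytoplasmic supernatant, then microtubule nucleation assayed with rhodamine-labelled tubulin. Staining for γ-tubulin, MPM2 epitope, Asp and centrosomin. MPM2 also checked by western blot of treated supernatant.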

[2] = target: Protein kinase C alpha type (Homo sapiens, UniProt P17252); experiment: Inhibition of PKCalpha
[3] = Inhibition of PKA
[4] = target: Cyclin-dependent kinase 7/ cyclin H (Homo sapiens, UniProt P50613); experiment: Inhibition of CDK7/Cyclin H; type: protein-complex assay
[5] = Inhibition of P70S6K
[6] = Inhibition of CK2
A549 = experiment: Cytotoxicity against human A549 cells assessed as mitotic progression after 72 hrs by MTT assay; type: functional, cell-based; conditions: A549, 72 h
S2 [7] = experiment: Antimitotic activity against Drosophila melanogaster S2 cells assessed as nucleated microtubule at 20 nM; type: functional, cell-based; summary of the method: as §1
S2 [8] = experiment: Antimitotic activity against Drosophila melanogaster S2 cells assessed as loss of gamma-tubulin at 20 nM by immunostaining; type: functional, cell-based; summary of the method: as §1
S2 [9] = experiment: Antimitotic activity against Drosophila melanogaster S2 cells assessed as nucleated microtubule at 10 nM; type: functional, cell-based; summary of the method: as §1
[10] = target: Tyrosine-protein kinase ABL1 (Homo sapiens, UniProt P00519); experiment: Inhibition of Abl
S2 [11] = experiment: Antimitotic activity against Drosophila melanogaster S2 cells assessed as collapsed spindles at 25 uM; type: functional, cell-based
Summary of the method: (§2)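 Drosophila S2 cells exposed to 10 μM (24 h, fixed) or 25 μM (added at time 0 to cells already in mitosis) of compound, with 0.1% DMSO control. Fixed cells immunostained for α-tubulin, γ-tubulin and DNA. Live cells expressing GFP-tubulin filmed by spinning-disk confocal time-lapse at 25 ± 1 °C to follow spindle behaviour.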

S2 [12] = experiment: Antimitotic activity against Drosophila melanogaster S2 cells cytosolic extract assessed as loss of MPM2 epitope; type: functional, cell-based; summary of the method: as §1
[13] = Antimitotic activity against Drosophila melanogaster S2 cells assessed as bipolar spindles at 10 uM after 24 hrs by immunostaining relative to control; type: functional; summary of the method: as §2
HeLa [14] = experiment: Cytotoxicity against human HeLa cells assessed as mitotic progression after 72 hrs by MTT assay; type: functional, cell-based
[15] = target: Cyclin-dependent kinase 4/cyclin D1 (Homo sapiens, UniProt P11802); experiment: Inhibition of CDK4/Cyclin D1; type: protein-complex assay
[16] = Inhibition of MAPK/ERK
CDK9/cyclin T1 = CDK9/cyclin T1 (Homo sapiens, UniProt P50750); experiment: Inhibition of CDK9/Cyclin T; type: protein-complex assay
S2 [17] = experiment: Antimitotic activity against Drosophila melanogaster S2 cells assessed as nucleated microtubule at 20 nM in presence of high speed cytoplasmic supernatant; type: functional, cell-based; summary of the method: as §1
HeLa [18] = experiment: Antitumor activity against human HeLa cells assessed as shortened mitotic spindles at 10 uM after 24 hrs by immunostaining relative to control; type: functional, cell-based
Summary of the method: (§3)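 HeLa cells treated 24 h with 10 or 25 μM compound or 0.1% DMSO, then fixed and stained for α-tubulin, γ-tubulin and DNA. Spindle length taken as pole-to-pole distance. Microtubule density judged from the immunostained spindles.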

[19] = target: Mitogen-activated protein kinase 11 (Homo sapiens, UniProt Q15759); experiment: Inhibition of SAPK2
Drosophila melanogaster = experiment: Inhibition of […]-mediated Asp protein recruitment in Drosophila melanogaster S2 at 20 nM in presence of high-speed supernatant of syncytial embryo cytoplasam
Summary of the method: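 Centrosomes partially purified from D. melanogaster embryos were salt-stripped with 1 M KI. They were then incubated with rhodamine-labeled tubulin and high-speed embryonic cytoplasmic supernatant. The supernatant was pretreated with compound (20 nM) or 0.1% DMSO for 20 min at 25 °C. Preparations were immunostained for centrosomin, γ-tubulin, Asp and the MPM2 phosphoepitope, and microtubule nucleation was scored.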

[20] = target: Glycogen synthase kinase-3 alpha (Homo sapiens, UniProt P49840); experiment: Inhibition of GSK3alpha
[21] = target: Aurora kinase B (Drosophila melanogaster) (UniProt Q9VKN7); experiment: Inhibition of Aurora B kinase in Drosophila melanogaster assessed as histone H3 phosphorylation at Ser10
HT-29 = experiment: Cytotoxicity against human HT-29 cells assessed as mitotic progression after 72 hrs by MTT assay; type: functional, cell-based; conditions: HT-29, 72 h
S2 [22] = experiment: Antimitotic activity against Drosophila melanogaster S2 cells expressing GFP-tubulin assessed as abnormal spindles at 25 uM; type: functional, cell-based; summary of the method: as §2
[23] = target: RAC-alpha serine/threonine-protein kinase (Homo sapiens, UniProt P31749); experiment: Inhibition of Akt
[24] = target: Cyclin-dependent kinase 1/cyclin B1 (Homo sapiens, UniProt P06493); experiment: Inhibition of CDK1/Cyclin B; type: protein-complex assay
S2 [25] = experiment: Inhibition of Plk1 in Drosophila melanogaster S2 cells at 20 nM; type: cell-based
Aurora kinase A = Aurora kinase A (Homo sapiens, UniProt O14965); experiment: Inhibition of Aurora A
[26] = target: Cyclin-dependent kinase 2/cyclin A (Homo sapiens, UniProt P24941); experiment: Inhibition of CDK2/Cyclin A; type: protein-complex assay
HeLa [27] = experiment: Antitumor activity against human HeLa cells assessed as change in kinetochore microtubules density at 25 uM after 24 hrs by immunostaining relative to control; type: functional, cell-based; summary of the method: as §3
[28] = target: Cyclin-dependent kinase 2/cyclin E1 (Homo sapiens, UniProt P24941); experiment: Inhibition of CDK2/Cyclin E; type: protein-complex assay
[29] = Inhibition of CamK2
HeLa [30] = experiment: Antitumor activity against human HeLa cells assessed as shortened mitotic spindles at 25 uM after 24 hrs by immunostaining relative to control; type: functional, cell-based; summary of the method: as §3
S2 [31] = experiment: Inhibition of […]-mediated gamma-TuRc recruitment in Drosophila melanogaster S2 cells at 20 nM in presence of high-speed supernatant of syncytial embryo cytoplasam; type: cell-based; summary of the method: as §1
[32] = target: Mitogen-activated protein kinase 12 (Homo sapiens) (UniProt P53778); experiment: Residual activity of SAPK3 at 100 uM relative to control
[33] = target: RAF proto-oncogene serine/threonine-protein kinase (Homo sapiens) (UniProt P04049); experiment: Residual activity of c-RAF at 100 uM relative to control
[34] = target: Tyrosine-protein kinase CSK (Homo sapiens) (UniProt P41240); experiment: Inhibition of CSK at 100 uM
[35] = target: Tyrosine-protein kinase Yes (Homo sapiens) (UniProt P07947); experiment: Residual activity of Yes at 100 uM relative to control
[36] = target: Ribosomal protein S6 kinase alpha-3 (Homo sapiens) (UniProt P51812); experiment: Residual activity of Rsk2 at 100 uM relative to control
[37] = target: MAP kinase-activated protein kinase 2 (Homo sapiens) (UniProt P49137); experiment: Residual activity of MAPKAP-K2 at 100 uM relative to control
[38] = target: Mitogen-activated protein kinase 9 (Homo sapiens) (UniProt P45984); experiment: Residual activity of JNK2alpha2 at 100 uM relative to control
[39] = target: Insulin receptor (Homo sapiens) (UniProt P06213); experiment: Residual activity of IR at 100 uM relative to control
[40] = target: Serine/threonine-protein kinase Chk1 (Homo sapiens) (UniProt O14757); experiment: Residual activity of Chk1 at 100 uM relative to control
[41] = target: Dual specificity mitogen-activated protein kinase kinase 6 (Homo sapiens) (UniProt P52564); experiment: Residual activity of MKK6 at 100 uM relative to control
[42] = target: Serine/threonine-protein kinase Chk2 (Homo sapiens) (UniProt O96017); experiment: Residual activity of Chk2 at 100 uM relative to control
[43] = target: Platelet-derived growth factor receptor alpha (Homo sapiens) (UniProt P16234); experiment: Residual activity of PDGFRalpha at 100 uM relative to control
[44] = Residual activity of SAPK2b at 100 uM relative to control
[45] = target: Insulin-like growth factor 1 receptor (Homo sapiens) (UniProt P08069); experiment: Residual activity of IGF-1R at 100 uM relative to control
[46] = target: Tyrosine-protein kinase CSK (Homo sapiens) (UniProt P41240); experiment: Inhibition of CSK at 100 uM relative to control; values are per cent of control
[47] = target: Inhibitor of nuclear factor kappa-B kinase subunit alpha (Homo sapiens) (UniProt O15111); experiment: Residual activity of IKKalpha at 100 uM relative to control
[48] = target: Ribosomal protein S6 kinase alpha-5 (Homo sapiens) (UniProt O75582); experiment: Residual activity of MSK1 at 100 uM relative to control
[49] = target: Protein kinase C gamma type (Homo sapiens) (UniProt P05129); experiment: Residual activity of PKCgamma at 100 uM relative to control
[50] = target: Dual specificity mitogen-activated protein kinase kinase 1 (Homo sapiens) (UniProt Q02750); experiment: Residual activity of MEK1 at 100 uM relative to control
[51] = target: Protein kinase C beta type (Homo sapiens) (UniProt P05771); experiment: Residual activity of PKCbeta2 at 100 uM relative to control
[52] = target: Cyclin-dependent kinase 2/cyclin E1 (Homo sapiens) (UniProt P24864+P24941); experiment: Residual activity of CDK2/E at 100 uM relative to control
[53] = target: Fibroblast growth factor receptor 3 (Homo sapiens) (UniProt P22607); experiment: Residual activity of FGFR3 at 100 uM relative to control
[54] = target: Serine/threonine-protein kinase PLK1 (Homo sapiens, UniProt P53350)
Serine/threonine-protein kinase PLK1, sequence (P53350 whole entry): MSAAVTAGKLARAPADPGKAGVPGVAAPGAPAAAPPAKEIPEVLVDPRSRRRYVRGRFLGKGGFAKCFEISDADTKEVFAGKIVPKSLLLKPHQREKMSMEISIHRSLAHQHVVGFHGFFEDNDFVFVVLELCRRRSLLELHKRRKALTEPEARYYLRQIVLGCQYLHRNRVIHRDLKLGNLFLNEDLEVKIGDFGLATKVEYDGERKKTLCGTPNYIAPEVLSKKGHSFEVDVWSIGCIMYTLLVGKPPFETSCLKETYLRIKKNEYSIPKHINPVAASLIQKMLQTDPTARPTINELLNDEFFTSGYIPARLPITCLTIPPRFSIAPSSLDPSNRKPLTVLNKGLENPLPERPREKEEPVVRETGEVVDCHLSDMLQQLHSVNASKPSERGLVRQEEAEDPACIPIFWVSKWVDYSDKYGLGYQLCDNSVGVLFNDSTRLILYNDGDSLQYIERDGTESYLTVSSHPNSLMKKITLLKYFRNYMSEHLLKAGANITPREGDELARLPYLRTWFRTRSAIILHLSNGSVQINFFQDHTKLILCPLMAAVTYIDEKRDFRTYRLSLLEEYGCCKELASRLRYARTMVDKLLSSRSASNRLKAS

Glycogen synthase kinase-3 alpha, sequence (P49840 whole entry): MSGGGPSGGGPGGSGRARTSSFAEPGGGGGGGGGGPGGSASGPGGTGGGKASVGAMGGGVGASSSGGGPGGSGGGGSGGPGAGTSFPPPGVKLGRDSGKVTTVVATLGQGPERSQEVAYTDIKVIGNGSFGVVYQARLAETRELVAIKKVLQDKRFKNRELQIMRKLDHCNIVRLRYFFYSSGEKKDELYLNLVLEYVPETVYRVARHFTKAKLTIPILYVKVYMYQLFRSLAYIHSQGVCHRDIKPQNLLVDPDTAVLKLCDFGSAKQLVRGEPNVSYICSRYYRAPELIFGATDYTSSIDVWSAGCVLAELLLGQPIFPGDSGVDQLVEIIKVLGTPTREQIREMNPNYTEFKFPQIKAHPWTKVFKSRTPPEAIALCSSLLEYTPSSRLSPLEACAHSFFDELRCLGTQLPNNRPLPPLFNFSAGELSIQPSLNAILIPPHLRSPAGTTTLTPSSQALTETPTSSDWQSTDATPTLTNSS
CDK9/cyclin T1, sequence (O60563 whole entry): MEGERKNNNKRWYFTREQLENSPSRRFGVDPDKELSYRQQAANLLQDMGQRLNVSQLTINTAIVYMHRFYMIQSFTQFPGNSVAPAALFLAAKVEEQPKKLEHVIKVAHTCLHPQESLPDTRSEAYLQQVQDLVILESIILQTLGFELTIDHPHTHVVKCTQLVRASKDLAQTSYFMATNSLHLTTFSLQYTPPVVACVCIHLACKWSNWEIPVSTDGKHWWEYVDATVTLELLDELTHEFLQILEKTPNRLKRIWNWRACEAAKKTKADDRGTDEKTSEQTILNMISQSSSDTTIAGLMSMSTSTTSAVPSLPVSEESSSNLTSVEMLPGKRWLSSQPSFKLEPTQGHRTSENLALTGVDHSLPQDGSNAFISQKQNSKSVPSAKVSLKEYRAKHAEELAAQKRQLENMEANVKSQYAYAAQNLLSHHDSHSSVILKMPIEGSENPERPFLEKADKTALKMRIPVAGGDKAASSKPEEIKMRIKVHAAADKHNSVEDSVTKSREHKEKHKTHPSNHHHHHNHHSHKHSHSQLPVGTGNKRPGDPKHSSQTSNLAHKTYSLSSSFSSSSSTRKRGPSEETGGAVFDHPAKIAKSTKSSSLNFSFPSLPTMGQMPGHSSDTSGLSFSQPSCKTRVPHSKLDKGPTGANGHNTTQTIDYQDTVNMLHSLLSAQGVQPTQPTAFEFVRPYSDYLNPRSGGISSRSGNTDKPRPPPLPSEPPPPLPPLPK
CDK9/cyclin T1, sequence (P50750 whole entry): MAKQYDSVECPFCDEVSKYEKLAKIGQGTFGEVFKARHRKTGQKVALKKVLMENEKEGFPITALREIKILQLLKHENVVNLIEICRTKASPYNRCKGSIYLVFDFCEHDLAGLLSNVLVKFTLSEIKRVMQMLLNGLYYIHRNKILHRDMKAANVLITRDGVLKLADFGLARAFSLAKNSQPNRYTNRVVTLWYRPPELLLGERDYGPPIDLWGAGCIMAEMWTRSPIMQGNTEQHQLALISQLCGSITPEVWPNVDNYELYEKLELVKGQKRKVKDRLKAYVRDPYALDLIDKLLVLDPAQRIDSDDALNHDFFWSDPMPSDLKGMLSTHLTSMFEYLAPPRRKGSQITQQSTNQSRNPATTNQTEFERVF
Aurora kinase A, sequence (O14965 whole entry): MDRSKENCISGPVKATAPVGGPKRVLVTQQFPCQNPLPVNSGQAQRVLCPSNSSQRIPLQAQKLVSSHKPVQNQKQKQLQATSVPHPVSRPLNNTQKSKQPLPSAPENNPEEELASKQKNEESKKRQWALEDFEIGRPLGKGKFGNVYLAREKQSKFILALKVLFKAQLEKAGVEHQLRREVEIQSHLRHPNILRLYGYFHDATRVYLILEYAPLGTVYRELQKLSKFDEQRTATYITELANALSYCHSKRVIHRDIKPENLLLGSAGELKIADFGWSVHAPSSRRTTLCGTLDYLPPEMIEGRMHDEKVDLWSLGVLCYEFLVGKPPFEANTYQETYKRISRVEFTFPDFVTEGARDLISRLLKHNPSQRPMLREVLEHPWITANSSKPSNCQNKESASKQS
Mitogen-activated protein kinase 11, sequence (Q15759 whole entry): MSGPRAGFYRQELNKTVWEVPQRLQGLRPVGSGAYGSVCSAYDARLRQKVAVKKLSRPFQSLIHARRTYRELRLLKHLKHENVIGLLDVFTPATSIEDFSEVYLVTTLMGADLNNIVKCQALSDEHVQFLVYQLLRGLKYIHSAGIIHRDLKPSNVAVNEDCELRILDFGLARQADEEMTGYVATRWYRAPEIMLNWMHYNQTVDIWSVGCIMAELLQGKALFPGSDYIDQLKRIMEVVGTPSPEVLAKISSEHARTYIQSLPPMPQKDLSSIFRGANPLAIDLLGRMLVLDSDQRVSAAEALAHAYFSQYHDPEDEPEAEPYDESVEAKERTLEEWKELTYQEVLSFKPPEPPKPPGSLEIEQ
Cyclin-dependent kinase 4/cyclin D1, sequence (P11802 whole entry): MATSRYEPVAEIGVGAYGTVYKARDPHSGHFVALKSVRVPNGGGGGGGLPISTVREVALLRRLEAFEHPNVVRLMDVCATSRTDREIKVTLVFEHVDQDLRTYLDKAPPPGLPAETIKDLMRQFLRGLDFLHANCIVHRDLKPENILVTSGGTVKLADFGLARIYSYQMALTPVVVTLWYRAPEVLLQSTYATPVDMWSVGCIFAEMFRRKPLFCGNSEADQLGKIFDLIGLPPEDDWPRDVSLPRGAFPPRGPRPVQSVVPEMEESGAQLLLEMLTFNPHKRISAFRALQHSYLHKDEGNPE
Cyclin-dependent kinase 4/cyclin D1, sequence (P24385 whole entry, further chain): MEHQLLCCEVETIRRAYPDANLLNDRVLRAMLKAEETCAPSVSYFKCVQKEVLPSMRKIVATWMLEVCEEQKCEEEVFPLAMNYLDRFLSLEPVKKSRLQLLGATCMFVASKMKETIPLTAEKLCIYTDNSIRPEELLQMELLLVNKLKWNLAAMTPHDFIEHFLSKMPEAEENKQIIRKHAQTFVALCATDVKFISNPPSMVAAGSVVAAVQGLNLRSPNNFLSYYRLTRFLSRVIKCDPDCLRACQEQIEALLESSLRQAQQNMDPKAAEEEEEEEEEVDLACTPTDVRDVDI
RAC-alpha serine/threonine-protein kinase, sequence (P31749 whole entry): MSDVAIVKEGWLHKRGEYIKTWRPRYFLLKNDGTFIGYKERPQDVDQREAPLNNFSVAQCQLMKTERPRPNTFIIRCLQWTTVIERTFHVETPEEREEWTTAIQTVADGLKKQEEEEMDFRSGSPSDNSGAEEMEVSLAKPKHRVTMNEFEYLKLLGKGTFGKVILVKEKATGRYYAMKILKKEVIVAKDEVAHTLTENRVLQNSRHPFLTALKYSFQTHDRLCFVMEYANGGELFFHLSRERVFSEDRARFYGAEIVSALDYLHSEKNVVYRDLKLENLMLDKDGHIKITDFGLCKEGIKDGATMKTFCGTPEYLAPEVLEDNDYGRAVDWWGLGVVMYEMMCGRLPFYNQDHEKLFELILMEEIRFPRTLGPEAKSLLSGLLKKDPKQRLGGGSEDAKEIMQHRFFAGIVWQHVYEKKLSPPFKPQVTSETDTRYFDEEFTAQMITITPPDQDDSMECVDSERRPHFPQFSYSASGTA

Structure (SMILES): NNC(=O)c1sc2c([N+](=O)[O-])cc(C(F)(F)F)cc2[n+]1[O-] [CYCLAPOLIN 10]
IC50 (A549): 72.1 µM
IC50 (HeLa [14]): 53.6 µM
IC50 (HT-29): 50.5 µM

Structure (SMILES): Cc1nc(C)c(-c2ccnc(Nc3ccc(O)cc3)n2)s1
IC50 [54]: 5 µM

Structure (SMILES): CNc1nc(C)c(-c2ccnc(Nc3ccc(O)cc3)n2)s1
IC50 [54]: 10 µM

Structure (SMILES): Cc1nc(N)sc1-c1ccnc(Nc2ccc(O)cc2)n1
IC50 [54]: 25 µM

More lines, main results first:

IC50 [2]: > 100 µM
IC50 [3]: > 100 µM
IC50 [4]: > 100 µM
IC50 [5]: > 100 µM
IC50 [6]: > 100 µM
IC50 [10]: > 100 µM
IC50 [15]: > 100 µM
IC50 [16]: > 100 µM
IC50 (CDK9/cyclin T1): > 100 µM
IC50 [19]: > 100 µM
inhibition (Drosophila melanogaster): inactive
IC50 [20]: > 100 µM
inhibition [21]: inactive
IC50 [23]: > 100 µM
IC50 [24]: > 100 µM
IC50 (Aurora kinase A): > 100 µM
IC50 [26]: > 100 µM
IC50 [28]: > 100 µM
IC50 [29]: > 100 µM
Structure (SMILES): NC(=O)c1sc2c([N+](=O)[O-])cc(SC(F)(F)F)cc2[n+]1[O-] [CYCLAPOLIN 1]
Activity (S2 [1]): Active
IC50 (A549): 14 µM
Activity (S2 [7]): Active
Activity (S2 [8]): Active
Activity (S2 [9]): inactive
Activity (S2 [11]): Active
Activity (S2 [12]): Active
Activity [13]: 80%
IC50 (HeLa [14]): 14 µM
Activity (S2 [17]): inactive
Activity (HeLa [18]): Active
IC50 (HT-29): 2.8 µM
Activity (S2 [22]): Active
inhibition (S2 [25]): Active
Activity (HeLa [27]): Active
Activity (HeLa [30]): Active
inhibition (S2 [31]): inactive

IC50 [2]: > 100 µM
IC50 [3]: > 100 µM
IC50 [4]: > 100 µM
IC50 [5]: > 100 µM
IC50 [6]: > 100 µM
IC50 [10]: > 100 µM
IC50 [15]: > 100 µM
residual activity [32]: 120%
IC50 [16]: > 100 µM
IC50 (CDK9/cyclin T1): > 100 µM
residual activity [33]: 108%
inhibition [34]: < 50%
residual activity [35]: 108%
residual activity [36]: 105%
IC50 [19]: > 100 µM
residual activity [37]: 96%
IC50 [20]: > 100 µM
residual activity [38]: 106%
residual activity [39]: 107%
residual activity [40]: 111%
residual activity [41]: 88%
residual activity [42]: 97%
residual activity [43]: 108%
residual activity [44]: 94%
residual activity [45]: 98%
residual activity [46]: 45%
residual activity [47]: 115%
IC50 [23]: > 100 µM
IC50 [24]: > 100 µM
residual activity [48]: 106%
residual activity [49]: 117%
IC50 (Aurora kinase A): > 100 µM
IC50 [26]: > 100 µM
residual activity [50]: 96%
residual activity [51]: 82%
residual activity [52]: 88%
IC50 [28]: > 100 µM
IC50 [29]: > 100 µM
residual activity [53]: 83%
Structure (SMILES): NC(=O)c1sc2c([N+](=O)[O-])cc(C(F)(F)F)cc2[n+]1[O-] [CYCLAPOLIN 9]
IC50 (A549): 24.8 µM
IC50 (HeLa [14]): 6.6 µM
IC50 (HT-29): 7.7 µM
